Results published in ChEMBL document CHEMBL4041524, “Synthesis and Characterization of a Novel γ-Aminobutyric Acid Type A (GABAA) Receptor Ligand That Combines Outstanding Metabolic Stability, Pharmacokinetics, and Anxiolytic Efficacy” (J Med Chem, 2016).

Assays:
Mus musculus [1] = assay: Toxicity in Swiss mouse assessed as change in motor coordination by measuring number of falls from the rotating rod at 10 mg/kg, ip administered 30 mins prior to testing measured for 2 mins by rotarod test relative to control; type: organism-based; settings: in vivo
In short: (§1)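 The same mice used for marble burying were placed on a rotarod at 4 r.p.m. for 2 min. No fall was scored success, one fall partial, and two falls failure.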

[2] = biological target: GABA-A receptor; alpha-1/beta-3/gamma-2 (Homo sapiens) (UniProt P14867+P18507+P28472); assay: Modulation of recombinant GABA alpha1beta3gamma2 receptor (unknown origin) expressed in Xenopus laevis oocytes assessed as change in GABA-induced EC(3 to 6) current at 1 uM by two-electrode voltage clamp assay; type: cell-based
In short: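 Xenopus laevis oocytes expressing α1, α2, α3 or α5 β3γ2 GABAARs were recorded by two-electrode voltage clamp. Modulation of the GABA EC3-6 current (taken as 100%) was tested at 100 nM, 1 μM and 10 μM in the same cells. Values are mean ± SEM, n = 3–4.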

Mus musculus [3] = assay: Toxicity in Swiss mouse assessed as change in motor coordination by measuring number of falls from the rotating rod at 30 mg/kg, ip administered 30 mins prior to testing measured for 2 mins by rotarod test relative to control; type: organism-based; settings: in vivo; in short: as §1
[4] = Half life in femoral artery/vein cannulated Sprague-Dawley rat at 1 mg/kg, iv administered […] as single dose by LC-MS/MS analysis; type: ADME, organism-based; settings: in vivo
In short: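 Male Sprague-Dawley rats (n = 3 per time point) were dosed 1 mg/kg i.v. or 10 mg/kg i.p. Plasma concentrations were measured at set time points. Clearance, Vdss and T½ came from the i.v. arm, and AUC, Cmax and Tmax from the i.p. arm.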

[5] = Total plasma concentration in Sprague-Dawley rat at 10 mg/kg, ip measured after 4 hrs; type: ADME, organism-based
In short: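 Rats were given 10 mg/kg i.p. (n = 3), and total plasma and brain concentrations were measured at 4 h. Unbound concentrations were calculated as Fu × total concentration, and Kp,uu = Cu,brain/Cu,plasma.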

[6] = biological target: T1, GABA-A receptor; alpha-1/beta-3/gamma-2 (Homo sapiens, UniProt P14867+P18507+P28472); assay: Modulation of recombinant human GABA alpha1beta3gamma2 receptor expressed in HEK293 cells assessed as change in GABA-induced current at -80 mV holding potential preincubated for 3 mins followed by co-administration of GABA by electrophysiology method; type: cell-based
T1 sequence (P14867 whole entry): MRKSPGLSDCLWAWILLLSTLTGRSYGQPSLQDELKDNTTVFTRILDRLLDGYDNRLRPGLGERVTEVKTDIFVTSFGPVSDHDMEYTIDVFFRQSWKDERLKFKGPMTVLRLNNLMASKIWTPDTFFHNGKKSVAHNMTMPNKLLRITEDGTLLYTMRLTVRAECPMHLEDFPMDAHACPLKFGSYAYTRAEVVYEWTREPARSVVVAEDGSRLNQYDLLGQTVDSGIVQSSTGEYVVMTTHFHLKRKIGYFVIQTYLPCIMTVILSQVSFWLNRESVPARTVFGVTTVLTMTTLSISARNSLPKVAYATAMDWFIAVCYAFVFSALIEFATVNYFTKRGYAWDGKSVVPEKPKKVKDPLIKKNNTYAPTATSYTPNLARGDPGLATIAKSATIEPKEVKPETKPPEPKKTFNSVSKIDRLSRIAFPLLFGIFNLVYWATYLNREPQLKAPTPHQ
T1 sequence (P18507 whole entry): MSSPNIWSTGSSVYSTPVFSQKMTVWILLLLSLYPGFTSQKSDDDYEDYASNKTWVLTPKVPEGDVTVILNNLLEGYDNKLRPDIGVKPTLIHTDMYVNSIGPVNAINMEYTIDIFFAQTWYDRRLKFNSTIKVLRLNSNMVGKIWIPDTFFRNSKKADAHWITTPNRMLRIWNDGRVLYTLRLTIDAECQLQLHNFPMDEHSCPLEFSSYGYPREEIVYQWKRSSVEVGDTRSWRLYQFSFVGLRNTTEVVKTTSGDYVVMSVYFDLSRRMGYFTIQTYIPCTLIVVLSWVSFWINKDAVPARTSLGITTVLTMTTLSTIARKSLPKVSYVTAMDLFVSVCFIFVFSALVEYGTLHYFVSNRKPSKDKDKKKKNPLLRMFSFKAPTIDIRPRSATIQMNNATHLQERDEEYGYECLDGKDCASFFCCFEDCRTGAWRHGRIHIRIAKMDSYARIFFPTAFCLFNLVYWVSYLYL
T1 sequence (P28472 whole entry): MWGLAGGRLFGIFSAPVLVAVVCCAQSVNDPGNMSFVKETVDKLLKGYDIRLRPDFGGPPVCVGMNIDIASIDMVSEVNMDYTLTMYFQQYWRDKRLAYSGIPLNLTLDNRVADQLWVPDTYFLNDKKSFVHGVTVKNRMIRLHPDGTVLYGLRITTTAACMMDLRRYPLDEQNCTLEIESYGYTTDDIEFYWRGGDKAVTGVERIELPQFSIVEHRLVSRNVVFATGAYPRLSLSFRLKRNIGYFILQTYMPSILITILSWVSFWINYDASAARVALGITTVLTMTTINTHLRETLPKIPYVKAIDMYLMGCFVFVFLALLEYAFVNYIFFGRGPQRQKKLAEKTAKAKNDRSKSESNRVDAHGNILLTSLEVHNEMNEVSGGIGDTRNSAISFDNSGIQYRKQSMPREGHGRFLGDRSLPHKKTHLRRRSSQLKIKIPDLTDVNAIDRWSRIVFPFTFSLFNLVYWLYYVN

[7] = biological target: T2, GABA-A receptor; alpha-3/beta-3/gamma-2 (Homo sapiens, UniProt P18507+P28472+P34903); assay: Binding affinity to human GABAA alpha3beta3gamma2 receptor expressed in HEK293 cells assessed as GABA-induced membrane potential change preincubated for 3 mins followed by addition of GABA measured after 3 mins by FLIPR assay; type: cell-based
T2 sequence (P18507 whole entry): T1 sequence (P18507 whole entry)
T2 sequence (P28472 whole entry): T1 sequence (P28472 whole entry)
T2 sequence (P34903 whole entry): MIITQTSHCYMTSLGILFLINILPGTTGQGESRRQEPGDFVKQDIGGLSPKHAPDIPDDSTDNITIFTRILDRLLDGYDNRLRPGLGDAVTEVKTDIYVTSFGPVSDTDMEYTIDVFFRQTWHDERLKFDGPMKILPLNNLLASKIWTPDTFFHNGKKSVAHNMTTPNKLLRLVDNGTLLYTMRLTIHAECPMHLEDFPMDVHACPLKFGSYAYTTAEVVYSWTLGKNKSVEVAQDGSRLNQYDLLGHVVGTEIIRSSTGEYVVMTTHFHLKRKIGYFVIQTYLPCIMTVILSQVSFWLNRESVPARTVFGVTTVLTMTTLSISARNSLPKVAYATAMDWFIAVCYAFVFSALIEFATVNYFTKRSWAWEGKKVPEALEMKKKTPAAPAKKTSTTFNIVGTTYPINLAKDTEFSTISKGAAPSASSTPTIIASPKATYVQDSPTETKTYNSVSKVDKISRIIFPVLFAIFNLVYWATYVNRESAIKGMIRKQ
In short: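 Stably transfected HEK293T cells expressing α1β3γ2 (n = 2) or α3β3γ2 (n = 1) GABAARs. Membrane potential was read as fluorescence changes on a FLIPR Tetra, and EC50 was derived.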

C#Cc1ccc2c(c1)C(c1ccccn1)=NCc1c(-c3cnco3)ncn1-2
Activity (Mus musculus [1]): Toxic | Activity [2]: 155% | Activity (Mus musculus [3]): Non-Toxic | half-life [4]: 1.4 h | concentration at 4 h [5]: 2130 nM | EC50 [6]: 489 nM | EC50 [7]: 937 nM
